RORA act = activators of orphan receptor RORA, primary screen, cell-based, luminescence; CHO-K1 Gal4-RORA LBD luciferase reporter; percent increase over mock-subtracted basal signal; actives 1.5% (n = 65,000); Nuclear receptor ROR-alpha (Homo sapiens), P35398; activation, % at 10 µM;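 active means activation above the mean of all tested compounds plus 3 SD, cut at about 49% in these data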;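 further: 0% = DMSO-treated RORA cells and 100% = added signal equal to DMSO minus mock-transfected cells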
JNK3 inh = JNK3 kinase activity inhibitors, primary screen, biochemical, human, purified enzyme. Mitogen-activated protein kinase 10 (Homo sapiens), P53779. HTS. inhibition, % at 8 µM. actives 0.61% (n = 60,000). AID 746, 2007; in the data active means inhibition above about 17%;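 further: 0% = DMSO and 100% = reference inhibitor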
Target sequence (P53779 whole entry, looked up): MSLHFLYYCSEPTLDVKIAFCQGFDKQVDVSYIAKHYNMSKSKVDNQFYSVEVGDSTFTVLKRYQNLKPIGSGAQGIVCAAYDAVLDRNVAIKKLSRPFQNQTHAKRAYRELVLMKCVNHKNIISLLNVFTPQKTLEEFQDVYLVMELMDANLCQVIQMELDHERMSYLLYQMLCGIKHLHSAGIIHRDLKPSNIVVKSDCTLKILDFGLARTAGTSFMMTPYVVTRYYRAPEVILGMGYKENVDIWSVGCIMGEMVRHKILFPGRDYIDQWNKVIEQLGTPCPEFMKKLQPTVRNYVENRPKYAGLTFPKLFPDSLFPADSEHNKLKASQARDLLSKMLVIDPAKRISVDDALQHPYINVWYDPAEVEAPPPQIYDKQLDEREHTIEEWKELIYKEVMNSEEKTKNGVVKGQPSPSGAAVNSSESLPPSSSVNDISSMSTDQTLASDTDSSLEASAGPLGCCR
SF-1 act = activators of human SF-1, primary screen, cell-based, CHO-K1, Gal4-SF-1 LBD, luciferase luminescence. CHO-K1 Gal4-SF-1 LBD luciferase reporter; % increase over DMSO SF-1-specific signal. activation, % at 10 µM. actives 1.9% (n = 65,000);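 active means activation above the mean activation of all tested compounds plus 3 SD, cut at about 50% in these data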
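material = CHO-K1 cells with Gal4–hSF-1 LBD chimera plus Gal4-driven luciferase | compound = 10 µM single point, 1% DMSO | incubation = 20 h compound exposure at 37 °C after 1 h cell settling | measured by = SteadyLite luciferase luminescence | evaluation = percent activation relative to DMSO median and mock-transfected background | control set = DMSO negative control and −SF1 background wells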
D1 mod = D1 CRE-luciferase signal change, two-sided – cell-based, HEK293 D1, dopamine EC30, D1 allosteric modulator project, primary screen; actives 5.9% (n = 58,000); D(1A) dopamine receptor (Homo sapiens), P21728; dopamine EC30 potentiation; actives deviate in either direction; B-score at 10 µM; AID 641, 2007;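 active means luminescence count or its row- and column-corrected plate score outside the 99.7% band of the plate's sample wells, on either side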
HEK293 NFkB inh = inhibitors of PMA/ionomycin-induced NF-kB reporter, primary screen, antigen receptor NF-kB inhibitor project, cell-based, HEK-293 luciferase reporter, luminescence; actives 0.21% (n = 62,000); inhibition, % at 3 µM; AID 465, 2006; HEK-293 NF-kB luciferase reporter;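 active means inhibition above the mean of all tested compounds plus 3 SD, cut at about 40% in these data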;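 further: 0% = stimulated DMSO wells and 100% = 10 µM reference inhibitor 5653914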
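Timing: 1 h pretreatment, 16 h stimulation, 37 °C; system: HEK-293 cells with stable firefly luciferase reporter driven by four HIV NF-kB elements; doses: 3 µM once, 0.30% DMSO; measured by: luciferase luminescence; control set: DMSO and 10 µM reference inhibitor; repeats: single test; reagent: PMA plus ionomycin mix as NF-kB-activating stimulus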
D1 PAM confirm = D1 receptor positive allosteric modulators, retest, confirmation, cell-based, HEK293 D1, CRE-luciferase, duplicate; actives 88% (n = 2,200); dopamine EC30 potentiation; hits give high values; AID 642, 2007; shares compounds with D1 mod; luminescence at 10 µM;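 active means luminescence in either of two replicates above the same-plate mean plus 3 SD of the low-dose dopamine control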
D1 ag no DA = D1 receptor agonism without dopamine, confirmation, mechanism study for D1 allosteric modulator project, cell-based, HEK293 D1, CRE-luciferase, secondary assay 1; luminescence at 10 µM; shares compounds with D1 mod; luminescence, no dopamine; hits give high values; actives 0.8% (n = 1,900); in the data active means luminescence above about 3900
Isoprot counter = counter-screen for D1 modulators: isoproterenol response in HEK293 cells | shares compounds with D1 mod | HEK293 D1 CRE-luciferase, isoproterenol EC30 counter-screen | calls only at 10 µM | actives 63% (n = 2,200) | AID 647;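 active means luminescence in either replicate above plate mean of wells with a partly effective reference agonist dose plus 3 SD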;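 further: isoproterenol raises cAMP through native beta-adrenoceptor Gs so signal bypasses D1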
Active calls of the source: *; i = inactive; . = not tested or not shown; + = active, no number. Compounds with a hit are over-represented: about 7.9% of the library has one in this group of screens.

SMILES	RORA act	JNK3 inh	SF-1 act	D1 mod	HEK293 NFkB inh	D1 PAM confirm	D1 ag no DA	Isoprot counter
CC(=O)n1c2ccccc2c2nc(NC(C)C)sc21	5.5	-7.3	15.4	6.35*	3.7	8636*	1696	+
Cc1nn2c(-c3ccncc3)nnc2c2ccccc12	-4.8	-6.5	-9.7	2.71*	-9.0	6068*	1544	+
CCn1c(SCC(=O)NCC(=O)Nc2ccc(F)cc2)nnc1-c1cccs1	-17.4	0.6	10.7	3*	8.1	4428	1640	i
COc1cccc(Nc2cc(C)nc3nc(C)nn23)c1	0.6	9.2	-3.9	0.00666	21.4	.	.	.
Brc1ccccc1C1=Nn2c(nnc2-c2ccccc2)SC1	-4.4	-2.6	-8.1	11.6*	10.1	13500*	1464	+
CN(CC(=O)N1CCc2ccccc21)S(=O)(=O)c1ccc(Br)s1	-8.5	.	9.4	-0.32	13.3	.	.	.
Cc1cccc(N2CCN(C(=O)C3CCN(S(=O)(=O)c4cccc5nsnc45)CC3)CC2C)c1 (stereo not given)	11.1	-0.2	24.3	0.069	-1.2	.	.	.
COCCn1c(-c2ccco2)nc2nc3ccccc3nc21	-0.6	-1.9	8.8	9.16*	14.9	16228*	1728	+
CCOC(=O)c1ccccc1Nc1cc(C)nc2nc(C)nn12	-1.6	5.5	5.3	1.83*	0.1	10192*	1536	+
COc1ccccc1S(=O)Cc1ccc(C(=O)NCc2ccccc2Cl)o1 (stereo not given)	-17.2	3.5	11.7	1.55	-2.9	.	.	.
O=C(O)CSc1nnc(-c2ccncc2)n1C1CCCCC1	-3.9	-1.2	-9.2	-0.698	15.9	.	.	.
Cn1c(N2CCN(c3ccccn3)CC2)nc2c1c(=O)n(Cc1ccc(Cl)cc1)c(=O)n2C	8.0	5.3	-16.2	.	.	.	.	.
COc1ccc(-c2nnc(-c3cccs3)o2)cc1OC	19.8	3.3	41.5	4.63	-21.8	.	.	.
Cn1c(/C(C#N)=C/C2CC=CCC2)nc2ccccc21 (stereo not given)	-6.5	3.5	19.5	3.79*	8.0	9264*	1596	i
CCOc1nc(NCc2ccco2)nc(Nc2ccc(OC)cc2)n1	33.4	7.5	-7.4	4.46*	5.0	10436*	1588	+
O=C(NCc1ccccn1)C1CCN(S(=O)(=O)N2CCCC2)CC1	-9.2	.	-10.1	.	-3.4	.	.	.
C[N+](C)(C)C/C=C1/COCO1	-24.4	-4.5	14.2	1.21	-1.5	.	.	.
COc1ccc(CN(C2CCCC2)S(=O)(=O)c2ccc(-n3cnnn3)c(OC)c2)cc1OC	15.1	.	-10.1	6.15*	12.1	9100*	1536	+
O=C(CCC1CCCCC1=O)c1ccccc1 (stereo not given)	-1.1	1.8	3.0	-0.346	15.4	.	.	.
O=C(NCc1cccnc1)C1CC(=O)N(C2CCCCC2)C1 (stereo not given)	3.9	3.5	-2.5	-0.179	3.9	.	.	.
CCCCn1c(SCC(=O)c2ccccc2)nc2c1c(=O)[nH]c(=O)n2C	-16.9	-6.6	-14.6	0.418	16.2	.	.	.
O=C1CN(C(=O)COc2ccccc2)CCN1	20.3	5.0	-23.6	-0.0264	9.8	.	.	.
CC1=C(C#N)C2C(/C1=N/O)C2(C)C (stereo not given)	-7.9	-0.5	-6.2	0.143	9.9	.	.	.
CCOC(=O)c1oc2ccccc2c1CN1CCN(C(=O)c2ccccc2)CC1	-18.8	-3.6	-2.5	6.95*	17.0	17092*	1488	+
COc1ccc(-n2nnc3c(SCC(=O)N4CCN(c5ccccc5)CC4)ncnc32)cc1	-5.8	-0.9	14.6	-0.228	5.7	.	.	.
SMILES	RORA act	JNK3 inh	SF-1 act	D1 mod	HEK293 NFkB inh	D1 PAM confirm	D1 ag no DA	Isoprot counter
CCOC(=O)c1cc(CN2CCOCC2)oc1-c1ccccc1	-5.2	11.3	13.3	3.96*	20.2	12300*	1700	+
NC(=O)NC(=O)Nc1ccccc1Cl	9.3	5.5	3.4	2.85*	15.3	7220*	1472	i
COC(=O)c1cc2sc(Cl)cc2n1CC(=O)N1CCCc2ccccc21	-18.0	1.5	-2.4	5.45*	5.6	9576*	1504	i
CCCOC(=O)NC(CC)COC(=O)Nc1cccc(C)c1C (stereo not given)	-19.9	2.1	-3.2	8.18*	-1.0	6072	1720	i
CCSc1nc2c(c(=O)n1CC)SC(C)C2 (stereo not given)	-7.3	4.5	-14.3	5.46*	6.7	12712*	1732	i
COc1ccc(Nc2nc3ccccc3nc2C)cc1	6.1	0.8	10.8	3.12*	17.2	8152*	.	i
CCOC(=O)c1c(C)c(-c2ccccc2)n(CC(=O)N2CCCC2)c1C	-10.8	-8.3	-9.7	0.791	14.1	.	.	.
CCc1ccc(NC(=O)Nc2cccs2)cc1	-20.8	-2.2	-2.5	-0.253	-34.1	.	.	.
CSc1c(C#N)c(N)c(C#N)c2c1COC(C)(C)C2	-7.2	4.2	-0.5	24.5*	21.0	28108*	1616	+
C/C=C/Cn1c(SC)nc2c1c(=O)[nH]c(=O)n2C	28.6	11.9	8.4	-0.784	11.1	.	.	.
CC(C)CCn1c(N2CCN(c3cccc(Cl)c3)CC2)nc2c1c(=O)[nH]c(=O)n2C	-7.8	-0.8	2.5	15.2*	30.0	18092*	1700	+
CCOC(=O)c1c(N)c(C#N)c2n1CCCCC2	-5.2	0.3	16.5	10.8*	-9.3	10284*	1420	+
Cc1cccc(N2CCN(c3nnnn3-c3ccccc3)CC2C)c1 (stereo not given)	3.3	.	-9.8	.	0.1	.	.	.
COc1cc(OC)cc(C(=O)Nn2cc(C(=O)N3CCN(C)CC3)c3ccccc3c2=O)c1	5.6	.	-1.6	2.91*	9.3	5944*	1800	i

Source: PubChem BioAssay
